Results from ChEMBL document CHEMBL1125833, “Anxiolytic properties of certain annelated [1,2,4]triazolo[1,5-c]pyrimidin-5(6H)-ones” (J Med Chem, 1991).
Where “and” joins values, the source holds several entries; their conditions need not be identical. Equal values may be shown once.

Tests used:
[1] = target: GABA-A receptor; anion channel; test: Displacement of [3H]flunitrazepam (FNZ) from GABA-A benzodiazepine receptor in rat forebrain
Rattus norvegicus [2] = test: Anxiolytic response at 30 mg/Kg measured by antagonism of pentylenetetrazole discriminative stimuli in rats.; type: functional
[3] = target: GABA-A receptor; anion channel (Rattus norvegicus) (UniProt O09028+P15431+P18506+P18508+P19969+P20236+P23574+P23576+P28471+P28473+P30191+P62813+P63079+P63138+Q91ZM7+Q9ES14); test: GABA ratio measured by the IC50 in the absence of GABA compared to the IC50 in the presence of GABA in rats.
Method in brief: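 Modified [3H]flunitrazepam binding in rat forebrain, with IC50 measured with and without GABA. Ratio = IC50 without GABA divided by IC50 with GABA.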

Rattus norvegicus [4] = species: Rattus norvegicus; test: Anxiolytic response measured by antagonism of pentylenetetrazole discriminative stimuli in rats.; type: functional
Method in brief: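 Rats trained to discriminate a subconvulsant dose of pentylenetetrazole (PTZ) from vehicle. Test compound given 30 min before the PTZ dose. Antagonism of the PTZ stimulus is scored as the anxiolytic response. ED50 values by probit analysis, with 95% confidence limits.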

Rattus norvegicus [5] = test: Compound tested for its effect on Nonconflict (VI) operant responding of rats at a dose of 30.0 mg/Kg administered perorally.; type: functional
Method in brief: (§1)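 Cook-Davidson conflict procedure in rats given oral doses. Rats lever-press for milk reward with shock (conflict, FR) and without shock (nonconflict, VI). Value is % change in response rate, with significance set at P < 0.05. The minimally effective oral dose is taken as the dose raising conflict responding or lowering VI responding.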

Rattus norvegicus [6] = test: Compound tested for its effect on conflict (FR) operant responding of rats at a dose of 30.0 mg/Kg administered perorally.; type: functional; method in brief: as §1
Rattus norvegicus [7] = test: Compound tested for its effect on Nonconflict (VI) operant responding of rats at a dose of 10.0 mg/Kg administered perorally.; type: functional; method in brief: as §1
Rattus norvegicus [8] = test: Minimal effective oral dose to cause VI response decrement in rats.; type: functional; method in brief: as §1
[9] = target: GABA-A receptor; anion channel; test: Displacement of [3H]flunitrazepam from GABA-A Benzodiazepine receptors in rat forebrain
Rattus norvegicus [10] = test: Minimal effective oral dose to cause ethanol interaction in rats.; type: functional
Method in brief: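 Rotorod test of ethanol interaction in male Wistar (Crl:(WI)BR) rats, 130–160 g. Vehicle or test compound (0, 1, 3, 10 mg/kg) given orally 30 min before ethanol. Graded ethanol doses given ip 30 min before rotorod testing. Ethanol ED50 reported with confidence limits, P < 0.05.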

Rattus norvegicus [11] = test: Minimal effective oral dose to cause increase in conflict response in rats after po administration.; type: functional; method in brief: as §1
Rattus norvegicus [12] = test: Anxiolytic response at 10 mg/Kg measured by antagonism of pentylenetetrazole discriminative stimuli in rats.; type: functional
Rattus norvegicus [13] = test: Compound tested for its effect on Nonconflict(VI) operant responding of rats at a dose of 10.0 mg/kg administered perorally.; type: functional; conditions: route oral; method in brief: as §1
Rattus norvegicus [14] = test: Compound tested for its effect on Nonconflict(VI) operant responding of rats at a dose of 3.0 mg/kg administered perorally.; type: functional; conditions: route oral; method in brief: as §1
Rattus norvegicus [15] = test: Compound tested for its effect on conflict(FR) operant responding of rats at a dose of 10.0 mg/kg administered perorally.; type: functional; conditions: route oral; method in brief: as §1
Rattus norvegicus [16] = test: Compound tested for its effect on conflict(FR) operant responding of rats at a dose of 3.0 mg/kg administered perorally.; type: functional; conditions: route oral; method in brief: as §1
Rattus norvegicus [17] = test: Compound tested for its effect on conflict (FR) operant responding of rats at a dose of 30.0 mg/Kg administered perorally; type: functional; method in brief: as §1
Rattus norvegicus [18] = test: Compound tested for its effect on Nonconflict (VI) operant responding of rats at a dose of 3.0 mg/Kg administered perorally.; type: functional; method in brief: as §1
Rattus norvegicus [19] = test: Compound tested for its effect on conflict (FR) operant responding of rats at a dose of 10.0 mg/Kg administered perorally.; type: functional; method in brief: as §1
Rattus norvegicus [20] = test: Compound tested for its effect on conflict (FR) operant responding of rats at a dose of 3.0 mg/Kg administered perorally.; type: functional; method in brief: as §1

Row | IC50 [1] [nM] | GABA ratio [3] | SMILES | ED50 (Rattus norvegicus [4]) [mg/kg] | further results
1 | 27 | 1.06 | COC(=O)CN1CCc2nc(O)n3nc(-c4ccccc4F)nc3c2C1 | – | inhibition in vivo at 30 mg/kg (Rattus norvegicus [2]): 12%
2 | 442 | – | Oc1nc2c(c3nc(-c4ccccc4F)nn13)CNCC2 | – | –
3 | 7.6 | 1.65 | Oc1nc2c(c3nc(-c4ccc[nH]4)nn13)CN(Cc1ccccc1)CC2 | 17.3 | –
4 | 2.4 | 1.6 | Oc1nc2c(c3nc(-c4cccc(F)c4)nn13)CN(Cc1ccccc1)CC2 | – | –
5 | 22.4 | 2.45 | Oc1nc2c(c3nc(-c4ccc(Cl)cc4)nn13)CN(Cc1ccccc1)CC2 | 6.43 | Change in response rate (Rattus norvegicus [5]): -45%; Change in response rate (Rattus norvegicus [6]): 104% and 188%; Change in response rate (Rattus norvegicus [7]): 4%; MED (Rattus norvegicus [8]): 30 mg/kg
6 | – | 0.82 | O=C1C2C=Nc3ccccc3C2=NN1c1ccccc1 (stereo not given) [CGS-8216] | – | IC50 [9]: 0.45 nM
7 | – | – | O=C1C2C=Nc3ccccc3C2=NN1c1ccc(Cl)cc1 (stereo not given) [CGS-9896] | 2.3 | MED (Rattus norvegicus [10]): 30 mg/kg; MED (Rattus norvegicus [11]): 10 mg/kg
8 | > 1000 | – | CC1c2nc(O)n3nc(-c4ccccc4F)nc3c2CN1Cc1ccccc1 (stereo not given) | – | –
9 | 0.64 | 1.65 | Oc1nc2c(c3nc(-c4ccccc4F)nn13)CN(Cc1ccccn1)CC2 | – | inhibition in vivo at 10 mg/kg (Rattus norvegicus [12]): 50%
10 | 150 | – | CCN1CCc2nc(O)n3nc(-c4ccccc4F)nc3c2C1 | – | –
11 | 0.74 | 1.4 | Oc1nc2c(c3nc(-c4ccccc4F)nn13)CN(Cc1cccnc1)CC2 | 3.65 | Change in response rate (Rattus norvegicus [13]): -21%; Change in response rate (Rattus norvegicus [14]): -8%; Change in response rate (Rattus norvegicus [15]): 322%; Change in response rate (Rattus norvegicus [16]): 129%; MED (Rattus norvegicus [8]): 10 mg/kg; MED (Rattus norvegicus [11]): 10 mg/kg
12 | 20.6 | 1.6 | Oc1nc2c(c3nc(-c4ccccn4)nn13)CN(Cc1ccccc1)CC2 | 26 | –
13 | 140 | – | O=C(Cc1ccccc1)N1CCc2nc(O)n3nc(-c4ccccc4F)nc3c2C1 | – | –
14 | 1.7 | – | Oc1nc2c(c3nc(-c4ccccc4F)nn13)CCCC2 | 2.4 | Change in response rate (Rattus norvegicus [5]): 1%; Change in response rate (Rattus norvegicus [17]): 132%; MED (Rattus norvegicus [11]): 30 mg/kg
15 | 7.2 | – | Oc1nc2c(c3nc(-c4ccccc4F)nn13)CCCCC2 | 4.4 | Change in response rate (Rattus norvegicus [18]): 11%; Change in response rate (Rattus norvegicus [5]): 49%; Change in response rate (Rattus norvegicus [19]): 232%; Change in response rate (Rattus norvegicus [20]): 79%; Change in response rate (Rattus norvegicus [6]): 236%; Change in response rate (Rattus norvegicus [7]): 53%; MED (Rattus norvegicus [8]): 10 mg/kg; MED (Rattus norvegicus [11]): 10 mg/kg
16 | 105 | – | CC(C)N1CCc2nc(O)n3nc(-c4ccccc4F)nc3c2C1 | – | –
